Assay results from ChEMBL document CHEMBL1124098, “N-terminal requirements of small peptide anticoagulants based on hirudin54-65” (J Med Chem, 1988).
Starred links: 1 amine or outer side, 2 acyl side, 3 side chain; linkers in the order of their positions; H or OH if unused. Non-standard residues stand in square brackets, D forms with d. Residues, ends and D or L forms follow the SMILES beside them. *: point of attachment. Hydrocinnamoyl = O=C(CCc1ccccc1)*; Phg = N[C@H](C(=O)O)c1ccccc1; Suc = O=C(CCC(=O)[*:2])[*:1]; X1 = O=C(/C=C/c1ccccc1)*; Bz = O=C(c1ccccc1)*

Assay: In vitro Inhibition of fibrin clot formation relative to a blank control after thrombin addition to plasma in human
Format: functional, cell-free
Procedure, shortened: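 Fasted donor human plasma collected in 0.1% EDTA (final), filter-sterilized, stored at -20 °C. Bovine thrombin (0.2 pmol) preincubated with peptide 10 min at 24 °C. Then 1:10 diluted plasma in NaCl/sodium phosphate was added. Buffer pH 7.4 with 0.1% BSA.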

Row | IC50 [µM] | Compound
1 | > 250 | CC[C@H](C)[C@H](NC(=O)[C@H](CCC(=O)O)NC(=O)[C@H](CCC(=O)O)NC(=O)[C@@H](NC(=O)[C@H](CC(=O)O)NC(=O)CN)c1ccccc1)C(=O)N1CCC[C@H]1C(=O)N[C@@H](CCC(=O)O)C(=O)N[C@@H](CCC(=O)O)C(=O)N[C@@H](Cc1ccc(O)cc1)C(=O)N[C@@H](CC(C)C)C(=O)N[C@@H](CCC(N)=O)C(=O)O (H-GD[Phg]EEIPEEYLQ-OH)
2 | > 250 | CC[C@H](C)[C@H](NC(=O)[C@H](CCC(=O)O)NC(=O)[C@H](CCC(=O)O)NC(=O)CCc1ccccc1)C(=O)N1CCC[C@H]1C(=O)N[C@@H](CCC(=O)O)C(=O)N[C@@H](CCC(=O)O)C(=O)N[C@@H](Cc1ccc(O)cc1)C(=O)N[C@@H](CC(C)C)C(N)=O (Hydrocinnamoyl-EEIPEEYL-NH2)
3 | 1.7 | CC[C@H](C)[C@H](NC(=O)[C@H](CCC(=O)O)NC(=O)[C@H](CCC(=O)O)NC(=O)[C@H](Cc1ccccc1)NC(=O)CCC(=O)O)C(=O)N1CCC[C@H]1C(=O)N[C@@H](CCC(=O)O)C(=O)N[C@@H](CCC(=O)O)C(=O)N[C@@H](Cc1ccc(O)cc1)C(=O)N[C@@H](CC(C)C)C(=O)N[C@@H](CCC(N)=O)C(=O)O (Suc-FEEIPEEYLQ-OH)

Second part, the compound before the results:

Row | Compound | IC50 [µM]
4 | CC[C@H](C)[C@H](NC(=O)[C@H](CCC(=O)O)NC(=O)[C@H](CCC(=O)O)NC(=O)c1ccccc1)C(=O)N1CCC[C@H]1C(=O)N[C@@H](CCC(=O)O)C(=O)N[C@@H](CCC(=O)O)C(=O)N[C@@H](Cc1ccc(O)cc1)C(=O)N[C@@H](CC(C)C)C(N)=O (Bz-EEIPEEYL-NH2) | > 250
5 | CC[C@H](C)[C@H](NC(=O)[C@H](CCC(=O)O)NC(=O)[C@H](CCC(=O)O)NC(=O)/C=C/c1ccccc1)C(=O)N1CCC[C@H]1C(=O)N[C@@H](CCC(=O)O)C(=O)N[C@@H](CCC(=O)O)C(=O)N[C@@H](Cc1ccc(O)cc1)C(=O)N[C@@H](CC(C)C)C(N)=O (X1-EEIPEEYL-NH2) | > 250
6 | H-FEEIPEEYLQ-OH | 34
